The subject of the assay is CAspII. The experiment in a line: Michaelis-Menten kinetics of L-asparagine hydrolysis. The settings on record: free enzyme; assay pH and temperature only in supplement. The assay is classed as biochemical, uncultured Gemmatimonadota bacterium. The method, boiled down:
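Synthetic codon-optimised gene fused to a C-terminal His6 tag in pET21a(+) and expressed in E. coli. Mid-log cultures in LB were induced with 0.2 mM IPTG for 3 hours at 30°C. Protein was purified on nickel-agarose; the preparation was enriched but not fully pure. Km was fitted to the classical Michaelis-Menten equation with L-asparagine as substrate, reported as mean ± SEM.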

As for `NC(=O)C[C@H](N)C(=O)O` [L-asparagine], the Michaelis-Menten constant (Km) came to 350 ± 20 µM.

(Values after publication PMC7797908 (iScience, 2021).)
